Laboratory results: ChEMBL document CHEMBL1142554, “Lyngbyastatin 2 and norlyngbyastatin 2, analogues of dolastatin G and nordolastatin G from the marine cyanobacterium Lyngbya majuscula” (J Nat Prod, 1999)
≈ marks a conversion by molar mass, not a printed value. Calls of active or inactive are those of the source. The calls are words filed in the database; no cut-off is given here. Starred links: 1 amine or outer side, 2 acyl side, 3 side chain; linkers in the order of their positions; H or OH if unused. Positions of bridges follow the written chain, without caps; N, C: chain ends. Non-standard residues stand in square brackets, D forms with d. Residues, ends and D or L forms follow the SMILES beside them. X1 = CC[C@H](CCC[C@@H](O)[C@@H](C)C(=O)O[C@H](C)[C@@H](C)C/C=C(C)/C(=C\C(=O)[*:1])OC)O[*:2]; X2 = CC[C@H](CCC[C@@H](O)[C@@H](C)C(=O)O[C@H](C)[C@@H](C)C/C=C(\C)C(=O)CC(=O)[*:1])O[*:2]; NMeI = CC[C@H](C)[C@H](NC)C(=O)O; NMeV = CN[C@H](C(=O)O)C(C)C; NMeS = CN[C@@H](CO)C(=O)O

Experiments:
KB = experiment: Cytotoxicity against human KB cells; assay type: functional, cell-based
LoVo = experiment: Cytotoxicity against human LoVo cells; assay type: functional, cell-based
Mus musculus = species: Mus musculus; experiment: Toxicity in mouse; assay type: organism-based; conditions: in vivo
MC-38 = experiment: Cytotoxicity against mouse C38 cells at 1.8 mg/kg by in vivo assay; assay type: functional, organism-based; parameters: dose 1.8 mg/kg
Procedure, shortened: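 In vivo mouse model bearing the murine colon adenocarcinoma C38, with compound dosed at 1.8 mg/kg or lower.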

[1] = Inhibition of microtubule assembly
[2] = Inhibition of microfilament assembly
[3] = target: T1, DNA topoisomerase 1 (Homo sapiens) (UniProt P11387); experiment: Inhibition of topoisomerase 1
T1 sequence (whole entry): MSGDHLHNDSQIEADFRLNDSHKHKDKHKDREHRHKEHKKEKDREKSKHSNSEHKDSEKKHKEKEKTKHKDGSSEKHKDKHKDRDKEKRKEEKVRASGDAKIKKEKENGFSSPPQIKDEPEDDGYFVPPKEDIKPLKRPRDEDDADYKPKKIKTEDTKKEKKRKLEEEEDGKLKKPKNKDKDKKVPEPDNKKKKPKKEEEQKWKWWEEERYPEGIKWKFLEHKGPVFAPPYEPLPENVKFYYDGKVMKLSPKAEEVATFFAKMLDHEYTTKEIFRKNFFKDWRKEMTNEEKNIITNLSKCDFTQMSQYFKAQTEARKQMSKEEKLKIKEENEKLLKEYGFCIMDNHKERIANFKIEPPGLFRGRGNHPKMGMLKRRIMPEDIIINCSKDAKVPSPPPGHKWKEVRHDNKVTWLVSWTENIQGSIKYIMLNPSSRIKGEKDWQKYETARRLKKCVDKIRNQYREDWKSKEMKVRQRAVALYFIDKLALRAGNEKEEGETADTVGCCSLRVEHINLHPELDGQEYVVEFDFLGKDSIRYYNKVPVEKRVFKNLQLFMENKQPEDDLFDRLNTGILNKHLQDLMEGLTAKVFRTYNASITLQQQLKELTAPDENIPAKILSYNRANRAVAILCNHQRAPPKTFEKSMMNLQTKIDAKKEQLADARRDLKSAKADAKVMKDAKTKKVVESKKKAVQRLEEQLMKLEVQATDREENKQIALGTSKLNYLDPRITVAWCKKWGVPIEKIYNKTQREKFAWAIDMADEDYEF

Structure (SMILES)	IC50 (KB) [mg/L]	IC50 (LoVo) [mg/L]	LD100 (Mus musculus) [mg/kg]	Activity (MC-38)	Activity [1]	Activity [2]	Activity [3]
CC[C@@H]1CCC[C@@H](O)[C@@H](C)C(=O)O[C@H](C)[C@@H](C)C/C=C(C)/C(OC)=C\C(=O)N(C)[C@@H]([C@@H](C)CC)C(=O)N(C)[C@@H](C(C)C)C(=O)N(C)[C@@H](COC)C(=O)N2CCC[C@H]2C(=O)N(C)[C@@H](C(C)C)C(=O)N2CCC[C@H]2C(=O)O1 [LYNGBYASTATIN 2] ([NMeI][NMeV][NMeS](Me)P[NMeV]P; linker N-C via X1)	0.02 (≈ 0.0189 µM)	0.014 (≈ 0.0132 µM)	3	inactive	inactive	inactive	inactive
CC[C@@H]1CCC[C@@H](O)[C@@H](C)C(=O)O[C@H](C)[C@@H](C)C/C=C(\C)C(=O)CC(=O)N(C)[C@@H]([C@@H](C)CC)C(=O)N(C)[C@@H](C(C)C)C(=O)N(C)[C@@H](COC)C(=O)N2CCC[C@H]2C(=O)N(C)[C@@H](C(C)C)C(=O)N2CCC[C@H]2C(=O)O1 [NORLYNGBYASTATIN 2] ([NMeI][NMeV][NMeS](Me)P[NMeV]P; linker N-C via X2)	0.93 (≈ 0.89 µM)	0.475 (≈ 0.454 µM)	–	–	inactive	inactive	inactive
